SUMO1-SIM PPI: modulators of human SUMO1-mediated protein-protein interactions. AID 602429. inhibition, % at 20 µM. SUMO1 binding to a labelled peptide, TR-FRET, 1 h. P63165. hit rate 0.33% among 360,000; in the data active means inhibition above about 37%
Target sequence (P63165 whole entry, looked up): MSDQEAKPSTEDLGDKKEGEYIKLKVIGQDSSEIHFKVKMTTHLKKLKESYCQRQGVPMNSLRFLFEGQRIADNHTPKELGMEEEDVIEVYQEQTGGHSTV
Scp-1 inhibitor: inhibitors of human Scp-1 phosphatase; Q9GZU7; Recombinant Scp1, phosphopeptide, malachite green phosphate absorbance; AID 493091; inhibition, % at 20 µM; hit rate 0.88% among 340,000;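 active means inhibition above about 50% at 20 µM, limit read from the data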;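 further: plate controls were DMSO wells with enzyme for no effect and wells lacking enzyme for full effect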
Target sequence (Q9GZU7 76-261 limits assumed): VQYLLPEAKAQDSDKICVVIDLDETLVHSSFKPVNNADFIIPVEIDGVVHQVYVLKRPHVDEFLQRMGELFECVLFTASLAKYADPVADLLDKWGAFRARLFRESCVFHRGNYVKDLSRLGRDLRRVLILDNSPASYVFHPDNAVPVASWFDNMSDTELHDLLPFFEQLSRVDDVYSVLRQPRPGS
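Test system: SCP-1 phosphatase catalytic domain, residues 76-261 | Compound dosing: One concentration, 20 µM, with 1.0% DMSO | Schedule: 45 min room-temperature reaction, 5 min colour, 30 min stabiliser | Detection: Absorbance at 630 nm | Read-out basis: % inhibition of SCP-1 phosphate liberation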
LMPTP inh: LMPTP (human) inhibition | AID 651560 | inhibition, % at 20 µM | recombinant LMPTP-A, OMFP fluorogenic substrate, fluorescence intensity | hit rate 0.22% among 360,000 | P24666;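 active means compounds that cut the enzyme signal by at least half of the control window in the single-dose screen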;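 further: plate controls were DMSO wells with enzyme plus substrate for no effect and substrate without enzyme for full effect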
Target sequence (P24666 whole entry, looked up): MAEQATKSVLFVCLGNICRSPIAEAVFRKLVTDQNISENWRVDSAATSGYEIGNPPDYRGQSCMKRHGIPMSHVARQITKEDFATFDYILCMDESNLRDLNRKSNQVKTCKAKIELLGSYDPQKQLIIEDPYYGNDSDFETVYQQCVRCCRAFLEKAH
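test system = LMPTP-A | amount = 0.625 nM LMPTP-A final | reagent = fluorogenic phosphatase substrate OMFP at 400 µM final | incubation = 50 min at room temperature | benchmarks = no-enzyme low control, uninhibited high control | medium = Bis-Tris pH 6.0, DTT, detergent | signal = fluorescence intensity of OMFP turnover product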
DNMT1 block: blocks human DNA methyltransferase DNMT1; hit rate 0.83% among 360,000; DNMT1 molecular beacon, Hinp1I cleavage, fluorescence; inhibition (reported as % activation of signal), % at 10 µM; P26358; in the data active means inhibition above about 50%
STEP inh: STEP (human) phosphatase inhibition | P54829 | inhibition, % at 20 µM | recombinant STEP, OMFP fluorogenic substrate, fluorescence | hit rate 0.25% among 360,000;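 active means inhibition at 20 µM, scaled per plate between control wells, above about 37%, limit read from the data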;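 further: 0% = DMSO with enzyme and substrate and 100% = substrate only without enzyme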
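Assay system: isolated STEP enzyme / Timing: 20 min at room temperature, dark / Doses: 20 µM, 1% DMSO / Technique: fluorescence intensity, excitation 480 nm, emission 540 nm / Reagent: fluorogenic phosphatase substrate OMFP at 25 µM final / Measure: percent inhibition scaled to no-enzyme and uninhibited-enzyme controls, plate-pattern corrected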
Beacon interf DR: beacon fluorescence artifact, dose response counter-screen; shares compounds with DNMT1 block; molecular beacon fluorescence, spectral interference counter-screen; IC50, µM; 200 tested, under 10 active; call rule not given here
DNMT1 confirm: DNMT1 inhibition confirmation, single concentration | shares compounds with DNMT1 block | DNMT1 molecular beacon HinP1I cleavage, fluorescence | inhibition, % at 10 µM | hit rate 8% among 2,300 | AID 602385;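 active means average inhibition of at least 30% in the single-concentration confirmation test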
Beacon interf: counter-screen for DNMT1 inhibitors: spectral interference; shares compounds with DNMT1 block; DNMT1 molecular beacon spectral interference counterscreen, fluorescence 485/520; activation (fluorescence interference), % at 10 µM; hit rate 1% among 2,300; AID 602387;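 active means activation of at least 30% at 10 µM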;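 further: DNMT1 catalytic domain with a HinP1I cleavage step and a FAM/dabcyl DNA beacon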
* hit, by the source's call; · = not tested or not shown. An excerpt weighted towards active compounds, which were near 1.7% of everything screened.

SMILES	SUMO1-SIM PPI	Scp-1 inhibitor	LMPTP inh	DNMT1 block	STEP inh	DNMT1 confirm	Beacon interf	others
CC(C)NC(=O)C1(C)CCN1C(=O)C(c1ccccc1)c1ccccc1 (centres undefined)	-5	·	0	-1	2	·	·
O=C(O)CCCCCN1C(=O)/C(=C/c2cn(-c3ccccc3)nc2-c2cccs2)SC1=S	59*	39	2	83*	1	46*	-1	Beacon interf DR=81*
CCCS(=O)(=O)NC(=O)C1(C)CCCN(C(=O)c2ccc(C#N)cc2)C1 (centres undefined)	4	·	-2	6	2	·	·
COc1ccccc1/C=C/C=c1\sc2nc(=O)c(Cc3ccccc3)nn2c1=O	15	3	11	93*	5	11	-1
COC(=O)c1cc2occc2n1Cc1nc(-c2ccccc2Cl)oc1C	2	-13	0	86*	-12	1	2
CCN(CC)S(=O)(=O)c1ccc(-c2nnc(SCC(=O)N3CCOCC3)o2)cc1	2	-3	-2	4	2	·	·
COc1ccc(/C=C2/C(=O)N(c3nc4ccccc4s3)N=C2CSc2ccc(Cl)cc2)cc1	26	8	22	65*	4	54*	-4	Beacon interf DR=>99
CC1=NN(c2cccc(C(=O)O)c2)C(=O)/C1=C\C=C\c1ccco1	25	80*	15	106*	41*	107*	-5	Beacon interf DR=>99
Cc1ccc(C(=O)OCC(=O)Nc2cc(Cl)ccc2C#N)o1	2	·	-1	-2	0	·	·
NC1=NC[C@H](Cc2ccc(O)cc2)N1CCc1cccc(F)c1	4	1	-2	3	-2	·	·
CN(Cc1ccccc1)C(=O)COC(=O)c1cc([N+](=O)[O-])ccc1N1CCOCC1	-25	-10	1	111*	-2	2	2
CCOc1cccc(CNc2ccc(O)cc2)c1OCc1ccc(Cl)cc1	27	0	12	-30	-4	·	·
Cc1ccc(S(=O)(=O)NCc2ccccc2)cc1C(=O)NCC1CCCO1 (centres undefined)	6	-5	-1	2	2	·	·
COc1ccc(NC(=O)CSc2ncnc3sc(C)cc23)cc1	2	-4	-1	-1	1	·	·
O=C(NN=Cc1ccc([N+](=O)[O-])cc1)c1ccncc1	-33	-5	-1	1	-2	·	·
O=C(CSc1nc2ccccc2[nH]1)N1CCCCC1	-2	6	-1	5	0	·	·
CC(=O)c1ccc(NCC(=O)N2CCN(S(=O)(=O)c3ccccc3)CC2)cc1	2	-2	0	3	0	·	·
Cc1cc(-c2nnc3n2N=C(c2ccc(-c4ccccc4)cc2)CS3)n[nH]1	-17	9	17	-7	6	·	·
C/C(CC(C)(C)c1ccccc1)=N\NS(=O)(=O)c1ccccc1	1	-1	0	9	2	·	·
O=C(/C=C/c1ccco1)NC(=S)Nc1cc(-c2nc3ccccc3s2)ccc1Cl	25	-2	5	98*	-2	2	-4
Cc1nn(CCO)c2ncc(C(=O)c3cc(F)ccc3O)cc12	3	-8	-2	35	-1	·	·
COc1cc(/C=C2\SC(=S)N(CCC(=O)Nc3ccc(O)cc3)C2=O)cc(OC)c1OC	3	-12	-1	-17	-1	·	·
CCOC(=O)c1cccc(-n2cccc2/C=C2\NC(=O)N(CC(=O)O)C2=O)c1	-16	-3	0	0	0	·	·
Cc1ccc(/C=C/C(=O)N2CCc3ccccc32)o1	-3	52*	2	86*	4	8	2
O=C1c2cccc3c(O)ccc(c23)C(=O)N1Cc1ccco1	-104	12	-3	95*	-72	133*	116*
SMILES	SUMO1-SIM PPI	Scp-1 inhibitor	LMPTP inh	DNMT1 block	STEP inh	DNMT1 confirm	Beacon interf	others
O=[N+]([O-])c1ccc(-c2cc(-c3ccc(Cl)cc3)n[nH]2)cc1	47*	-4	6	91*	0	9	-1
CCOc1ccc2oc(C(=O)Nc3nccs3)c(C)c2c1	1	-8	3	68*	2	3	4
CN(C(=O)COC(=O)c1ccccc1Cc1ccccc1)c1c(N)n(Cc2ccccc2)c(=O)[nH]c1=O	-1	-1	1	89*	-1	0	3
Cc1[nH][nH]c(=O)c1C(c1ccc(-c2ccccc2C(=O)O)o1)c1c(C)[nH][nH]c1=O	8	42	2	75*	11	-2	-2
COc1ccc2c3c(cccc13)C(=O)CC2	-48	-12	23	128*	-92	23	37*
CCc1noc(C)c1C(=O)OCC(=O)Nc1cccc(C)c1	2	-6	-1	77*	-3	3	3
CCOc1ccc(-c2ncncc2-c2ccc(OC)c(OC)c2)c(O)c1	6	-13	1	-1	0	·	·
Cc1cc[n+](CC(=O)c2cccc([N+](=O)[O-])c2)c2ccccc12	-30	-6	7	53*	-2	43*	5	Beacon interf DR=>99
COc1cc(NC(=O)c2cccs2)c(C(=O)OCC(=O)NCc2ccco2)cc1OC	16	26	5	12	2	·	·
COc1cc(CNc2ncnc3c2ncn3[C@H]2CN(Cc3ccco3)C[C@@H](CO)O2)cc(OC)c1OC	-1	·	-1	-1	0	·	·
CCOC(=O)c1c(S(=O)(=O)NCCCc2ccco2)c(C)n(C)c1C	7	10	1	3	2	·	·
COc1cc2c(cc1NC(=O)Nc1ccc(C)cc1)oc1ccccc12	1	-5	3	-4	0	·	·
CCNC(=O)c1c(NC(=O)c2cc(-c3cc(C)ccc3O)n[nH]2)sc2c1CCCC2	-2	-1	2	76*	4	6	1
CCOC(=O)C1(C)Oc2ccccc2C(c2ccc(OC)cc2)=C1C(=O)OC (centres undefined)	2	4	0	12	6	·	·
Cc1cc(C)c(CN2CCN(C(=O)Cn3cnc(C(=O)Nc4ccc(C)c(C)c4)n3)CC2)c(C)c1	4	7	-1	1	4	·	·
COCCCNC(=O)CNC(=O)c1nn(-c2ccc(OC)c(Cl)c2)c(=O)c2ccccc12	-13	-10	2	1	-1	·	·
O=C(Nc1cccc(Oc2ccc(C(=O)O)c(C(=O)O)c2)c1)c1ccc(-c2ccccc2)cc1	22	20	8	53*	35	15	-1

Compound activity (PubChem)
